From ChEMBL document CHEMBL5712084, “Interactome Rewiring Following Pharmacological Targeting of BET Bromodomains” (Mol Cell, 2019)
Calls of active or inactive are those of the source. No cut-off for these calls is given here.

Experiments:
[1] = target: T1, Bromodomain and extra-terminal motif (BET) (Homo sapiens) (UniProt P25440+O60885+Q58F21+Q15059); details: Flp-In-T-REx-293, dose 500.0 nM, time 10-240 min
[2] = target: Bromodomain-containing protein 2 (Homo sapiens) (UniProt P25440); details: U2OS, dose 500.0 nM, time 20.0 sec
U2OS [3] = assay: Inhibition of BRD1:2 mutant bromodomain in human U2OS cells assessed as foci formation of BRD2 mutant in to foci at 500 nM by live cell imaging; type: cell-based
Method in brief: (§1)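 Flp-In T-REx U-2 OS cells were grown in DMEM with GlutaMAX and 10% heat-inactivated FBS plus penicillin-streptomycin at 37°C and 10% CO2. eGFP-tagged constructs were expressed from a tetracycline-inducible pcDNA5-FRT-TO vector. Nuclear and nucleolar localisation and foci were followed by live-cell imaging.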

[4] = target: T1, Bromodomain and extra-terminal motif (BET) (Homo sapiens); details: Flp-In-T-REx-293, dose 500.0 nM, time 10-240 min; remark: listed apart in the source
[5] = test system: Bromodomain-containing protein 2 (Homo sapiens), P25440 [UNDEFINED MUTATION]; details: Flp-In-T-REx-293, dose 500.0 nM, time 24.0 hrs
[6] = target: T1, Bromodomain and extra-terminal motif (BET) (Homo sapiens); details: Flp-In-T-REx-293, dose 500.0 nM, time 10-240 min; remark: listed apart in the source
U2OS [7] = assay: Effect on localization of the nucleolar proteins (PARP1, POLR1E, and TCOF1) in human U2OS cells at 500 nM; type: functional, cell-based
Method in brief: as §1

[8] = test system: Bromodomain-containing protein 1 (Homo sapiens), O95696 [UNDEFINED MUTATION]; assay: Inhibition of BRD1 mutant bromodomain in human U2OS cells expressing BD1 mutant assessed as diffuse nuclear localization of BD1 mutant in asynchronously growing cells at 500 nM by live cell imaging; type: cell-based
Method in brief: as §1

[9] = target: T1, Bromodomain and extra-terminal motif (BET) (Homo sapiens); details: Flp-In-T-REx-293, dose 500.0 nM, time 10-240 min; remark: listed apart in the source
[10] = target: Bromodomain-containing protein 3 (Homo sapiens) (UniProt Q15059); assay: Inhibition of BRD3 in human U2OS cells assessed as displacement of BRD3 from rDNA IGS region toward the transcribed regions at 500 nM; type: cell-based
[11] = test system: Bromodomain-containing protein 3 (Homo sapiens), Q15059 [UNDEFINED MUTATION]; assay: Inhibition of BRD3 mutant bromodomain in human U2OS cells assessed as accumulation of BRD3 mutant in to foci at 500 nM by live cell imaging; type: cell-based
Method in brief: as §1

[12] = target: Bromodomain-containing protein 2 (Homo sapiens) (UniProt P25440); details: U2OS, dose 500.0 nM, time 12.0 hrs
BRD4/BRD9 (Homo sapiens) = BRD4/BRD9 (Homo sapiens) (UniProt O60885+Q9H8M2); details: HEK293, dose 5.0 nmol
[13] = target: T1, Bromodomain and extra-terminal motif (BET) (Homo sapiens); details: Flp-In-T-REx-293, dose 500.0 nM, time 1.0 hrs
[14] = target: T1, Bromodomain and extra-terminal motif (BET) (Homo sapiens); details: Flp-In-T-REx-293, dose 500.0 nM, time 10-240 min; remark: listed apart in the source
[15] = target: T1, Bromodomain and extra-terminal motif (BET) (Homo sapiens); details: Flp-In-T-REx-293, dose 500.0 nM
[16] = target: Bromodomain-containing protein 3 (Homo sapiens) (UniProt Q15059); assay: Inhibition of BRD3 in human Flp-In-T-REx-293 cells assessed as increase in nucleolar protein partners (RNAPI, UBTF and TCOF1 ) at 500 nM incubated for 24 hrs by BioID assay; type: cell-based
Method in brief: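 Stable Flp-In T-REx HEK293 lines carrying BirA*-FLAG-tagged baits were grown in hygromycin to 80% confluence. Expression was induced with 1 μg/mL tetracycline and cells were given 50 μM biotin for 24 h. Lysis was in RIPA, with streptavidin capture for 3 h at 4°C and on-bead trypsin digestion, then LC-MS/MS. BirA*-FLAG-GFP or -NLS cells served as controls. Two biological replicates were run.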

[17] = test system: Bromodomain-containing protein 3 (Homo sapiens), Q15059 [UNDEFINED MUTATION]; assay: Inhibition of BRD3 mutant bromodomain in human U2OS cells assessed as accumulation of BRD3 mutant in nucleolus at 500 nM by live cell imaging; type: cell-based
Method in brief: as §1

[18] = target: T1, Bromodomain and extra-terminal motif (BET) (Homo sapiens); details: Flp-In-T-REx-293, dose 500.0 nM, time 10-240 min; remark: listed apart in the source
[19] = target: T1, Bromodomain and extra-terminal motif (BET) (Homo sapiens); details: Flp-In-T-REx-293, dose 500.0 nM, time 10-240 min; remark: listed apart in the source
[20] = target: Bromodomain-containing protein 3 (Homo sapiens) (UniProt Q15059); assay: Inhibition of BRD3 in human U2OS cells assessed as induction of assembly of GFP-tagged BRD3 constructs in to dense foci at 500 nM measured 12 hrs after drug washout by live cell imaging; type: cell-based
Method in brief: as §1

[21] = test system: Bromodomain-containing protein 2 (Homo sapiens), P25440 [UNDEFINED MUTATION]; details: U2OS, dose 500.0 nM
[22] = target: T1, Bromodomain and extra-terminal motif (BET) (Homo sapiens); details: Flp-In-T-REx-293, dose 500.0 nM, time 10-240 min; remark: listed apart in the source
[23] = target: Bromodomain-containing protein 3 (Homo sapiens) (UniProt Q15059); assay: Inhibition of BRD3 in human U2OS cells assessed as increase in association with partner protein (TCOF1, UBTF, and RNAPI) at 500 nM; type: cell-based
[24] = target: T1, Bromodomain and extra-terminal motif (BET) (Homo sapiens); details: Flp-In-T-REx-293, dose 500.0 nM; remark: listed apart in the source
[25] = target: Bromodomain-containing protein 3 (Homo sapiens) (UniProt Q15059); assay: Inhibition of BRD3 in human U2OS cells assessed as induction of assembly of GFP-tagged BRD3 constructs in to dense foci at 500 nM measured within 20 seconds by live cell imaging; type: cell-based; details: time 20.0 sec
Method in brief: as §1

Chain of Bromodomain-containing protein 3 (Homo sapiens) (Q15059 2-726 limits assumed): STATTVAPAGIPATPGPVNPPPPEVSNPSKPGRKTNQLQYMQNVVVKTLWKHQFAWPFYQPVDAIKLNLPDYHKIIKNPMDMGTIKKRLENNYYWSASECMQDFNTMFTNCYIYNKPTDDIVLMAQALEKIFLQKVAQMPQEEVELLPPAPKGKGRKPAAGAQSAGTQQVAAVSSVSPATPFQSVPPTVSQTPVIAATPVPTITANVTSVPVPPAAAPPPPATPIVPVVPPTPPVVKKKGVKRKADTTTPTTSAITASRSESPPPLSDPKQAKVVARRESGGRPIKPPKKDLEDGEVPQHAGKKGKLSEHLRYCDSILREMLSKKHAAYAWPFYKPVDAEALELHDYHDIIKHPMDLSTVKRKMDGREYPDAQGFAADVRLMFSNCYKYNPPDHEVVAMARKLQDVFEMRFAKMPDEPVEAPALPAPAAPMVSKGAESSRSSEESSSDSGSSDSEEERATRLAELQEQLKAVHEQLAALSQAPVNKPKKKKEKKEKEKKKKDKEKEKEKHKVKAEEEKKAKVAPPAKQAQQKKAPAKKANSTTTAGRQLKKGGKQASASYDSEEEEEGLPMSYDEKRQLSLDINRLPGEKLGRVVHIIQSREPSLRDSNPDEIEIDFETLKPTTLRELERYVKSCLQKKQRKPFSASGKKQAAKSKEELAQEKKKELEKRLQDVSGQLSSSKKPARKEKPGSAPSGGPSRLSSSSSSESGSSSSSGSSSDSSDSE
Chain of Bromodomain-containing protein 2 (Homo sapiens) (P25440 whole entry, looked up): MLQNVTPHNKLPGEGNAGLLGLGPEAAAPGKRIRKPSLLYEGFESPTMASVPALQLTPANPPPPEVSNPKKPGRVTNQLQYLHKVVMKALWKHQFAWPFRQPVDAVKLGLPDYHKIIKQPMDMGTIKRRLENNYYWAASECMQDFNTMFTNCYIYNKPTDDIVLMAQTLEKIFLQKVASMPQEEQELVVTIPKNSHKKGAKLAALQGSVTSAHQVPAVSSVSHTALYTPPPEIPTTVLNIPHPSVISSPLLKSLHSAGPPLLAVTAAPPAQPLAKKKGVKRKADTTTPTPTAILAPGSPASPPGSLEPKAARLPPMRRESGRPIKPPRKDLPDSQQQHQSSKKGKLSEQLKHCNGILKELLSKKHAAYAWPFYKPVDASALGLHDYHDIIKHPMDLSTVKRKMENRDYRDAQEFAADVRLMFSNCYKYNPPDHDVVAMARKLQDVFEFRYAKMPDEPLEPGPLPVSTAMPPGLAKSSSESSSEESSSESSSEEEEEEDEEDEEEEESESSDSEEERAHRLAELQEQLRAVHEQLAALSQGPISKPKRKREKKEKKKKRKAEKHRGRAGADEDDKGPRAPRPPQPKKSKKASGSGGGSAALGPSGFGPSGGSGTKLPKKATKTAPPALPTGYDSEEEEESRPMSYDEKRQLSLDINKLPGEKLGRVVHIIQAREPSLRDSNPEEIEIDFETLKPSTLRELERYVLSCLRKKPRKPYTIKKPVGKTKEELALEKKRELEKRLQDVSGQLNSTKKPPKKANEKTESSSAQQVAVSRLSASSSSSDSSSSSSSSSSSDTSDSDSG
Chain of Bromodomain-containing protein 2 (Homo sapiens), P25440 [UNDEFINED MUTATION] (P25440 whole entry, looked up, change not shown): as the sequence (P25440 whole entry, looked up) above
Chain of Bromodomain-containing protein 3 (Homo sapiens), Q15059 [UNDEFINED MUTATION] (Q15059 whole entry, looked up, change not shown): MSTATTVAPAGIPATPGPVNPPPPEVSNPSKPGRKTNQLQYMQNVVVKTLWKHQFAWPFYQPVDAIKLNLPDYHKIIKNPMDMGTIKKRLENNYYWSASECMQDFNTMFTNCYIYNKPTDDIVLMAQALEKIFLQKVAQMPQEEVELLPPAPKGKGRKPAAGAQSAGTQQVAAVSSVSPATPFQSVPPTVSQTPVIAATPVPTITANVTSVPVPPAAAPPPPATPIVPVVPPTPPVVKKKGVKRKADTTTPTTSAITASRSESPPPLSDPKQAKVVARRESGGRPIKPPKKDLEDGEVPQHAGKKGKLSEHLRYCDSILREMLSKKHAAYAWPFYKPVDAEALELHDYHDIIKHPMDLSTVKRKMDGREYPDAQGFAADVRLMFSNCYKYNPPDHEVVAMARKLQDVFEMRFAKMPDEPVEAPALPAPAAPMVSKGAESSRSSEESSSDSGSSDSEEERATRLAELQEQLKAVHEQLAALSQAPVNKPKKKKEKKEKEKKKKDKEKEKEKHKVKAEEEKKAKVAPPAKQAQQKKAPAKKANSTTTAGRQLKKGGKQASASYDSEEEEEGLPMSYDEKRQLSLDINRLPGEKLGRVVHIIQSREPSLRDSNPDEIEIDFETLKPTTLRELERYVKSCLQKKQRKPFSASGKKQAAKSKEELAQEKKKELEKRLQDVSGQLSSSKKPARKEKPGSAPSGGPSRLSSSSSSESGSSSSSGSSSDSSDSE
Chain of Bromodomain-containing protein 1 (Homo sapiens), O95696 [UNDEFINED MUTATION] (O95696 whole entry, looked up, change not shown): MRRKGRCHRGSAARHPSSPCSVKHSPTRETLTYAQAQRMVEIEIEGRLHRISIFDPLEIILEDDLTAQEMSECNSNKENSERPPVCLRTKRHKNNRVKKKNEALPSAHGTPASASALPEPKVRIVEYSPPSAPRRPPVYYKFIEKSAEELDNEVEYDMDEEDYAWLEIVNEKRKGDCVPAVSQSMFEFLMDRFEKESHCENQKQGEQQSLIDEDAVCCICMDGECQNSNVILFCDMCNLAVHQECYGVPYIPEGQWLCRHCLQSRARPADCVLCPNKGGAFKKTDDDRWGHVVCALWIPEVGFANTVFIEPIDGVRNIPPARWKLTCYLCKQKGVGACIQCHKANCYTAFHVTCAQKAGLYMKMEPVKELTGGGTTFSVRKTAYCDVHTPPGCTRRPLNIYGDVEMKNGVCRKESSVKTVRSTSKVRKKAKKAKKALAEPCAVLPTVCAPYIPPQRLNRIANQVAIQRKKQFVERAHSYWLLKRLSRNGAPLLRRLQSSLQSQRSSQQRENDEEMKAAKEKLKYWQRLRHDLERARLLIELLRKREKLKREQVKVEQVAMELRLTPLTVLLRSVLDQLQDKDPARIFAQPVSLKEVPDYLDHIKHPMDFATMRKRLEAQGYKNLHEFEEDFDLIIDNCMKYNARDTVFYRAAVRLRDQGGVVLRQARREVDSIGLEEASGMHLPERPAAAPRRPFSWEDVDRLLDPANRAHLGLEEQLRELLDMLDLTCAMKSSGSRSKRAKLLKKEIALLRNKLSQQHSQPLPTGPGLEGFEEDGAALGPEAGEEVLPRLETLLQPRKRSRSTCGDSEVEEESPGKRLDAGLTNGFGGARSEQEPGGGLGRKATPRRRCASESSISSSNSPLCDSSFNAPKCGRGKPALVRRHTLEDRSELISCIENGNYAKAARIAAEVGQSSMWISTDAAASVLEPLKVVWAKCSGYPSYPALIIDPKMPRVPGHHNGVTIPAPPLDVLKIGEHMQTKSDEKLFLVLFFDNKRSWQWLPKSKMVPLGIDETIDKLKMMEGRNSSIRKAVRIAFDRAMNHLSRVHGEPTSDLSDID
Chain of BRD4/BRD9 (Homo sapiens) (Q9H8M2 whole entry, looked up, other chains not shown): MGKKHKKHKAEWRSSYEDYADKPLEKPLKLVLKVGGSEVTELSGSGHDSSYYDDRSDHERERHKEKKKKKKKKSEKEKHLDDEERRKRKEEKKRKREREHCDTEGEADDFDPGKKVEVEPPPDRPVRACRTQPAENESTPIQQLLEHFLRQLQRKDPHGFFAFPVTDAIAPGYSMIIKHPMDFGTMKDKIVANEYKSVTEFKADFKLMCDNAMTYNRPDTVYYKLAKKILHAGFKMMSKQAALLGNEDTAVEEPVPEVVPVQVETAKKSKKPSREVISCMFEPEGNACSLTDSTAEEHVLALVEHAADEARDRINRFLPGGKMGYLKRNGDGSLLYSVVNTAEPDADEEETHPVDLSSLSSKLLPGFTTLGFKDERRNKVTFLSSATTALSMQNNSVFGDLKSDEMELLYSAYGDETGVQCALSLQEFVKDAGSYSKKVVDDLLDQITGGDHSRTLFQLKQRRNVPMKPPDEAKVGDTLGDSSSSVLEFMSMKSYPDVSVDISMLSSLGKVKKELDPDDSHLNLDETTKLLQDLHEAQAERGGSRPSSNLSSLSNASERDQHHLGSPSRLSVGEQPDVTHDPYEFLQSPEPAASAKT

Cc1sc2c(c1C)C(c1ccc(Cl)cc1)=N[C@@H](CC(=O)OC(C)(C)C)c1nnc(C)n1-2
inhibition [1]: Active | inhibition [2]: Active | inhibition (U2OS [3]): inactive | inhibition [4]: Active | inhibition [5]: inactive | inhibition [6]: Active | Activity (U2OS [7]): inactive | inhibition [8]: inactive | log2FC [9]: 2 | inhibition [10]: Active | inhibition [11]: Active | inhibition [12]: Active | inhibition (BRD4/BRD9 (Homo sapiens)): inactive | inhibition [13]: Active | log2FC [14]: > 2 | inhibition [15]: Active | inhibition [16]: Active | inhibition [17]: Active | log2FC [18]: > 2 | inhibition [19]: Active | inhibition [20]: Active | inhibition [21]: inactive | inhibition [22]: Active | inhibition [23]: Active | inhibition [24]: Active | inhibition [25]: Active
